Laboratory results published in ChEMBL document CHEMBL2176901, “Pyrrolo[3,4-h]quinolinones a new class of photochemotherapeutic agents” (Bioorg Med Chem, 2011).
The source made the active and inactive calls. The calls are words filed in the database; no cut-off is given here.

What was measured:
[1] = Drug uptake in mitochondria of human NCTC-2544 cells at 10 uM after 2 hrs by fluorescence microphotography; assay type: ADME; conditions: nctc-2544, 2 h
Summary of the method: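 NCTC-2544 cells attached in Petri dishes, given compound at 10 μM for 2 h, washed with HBSS. Then 30 min with Rhodamine 123 (mitochondria), LysoTracker RED, CellMask Orange (plasma membrane) or ER-Tracker. Blue compound fluorescence overlaid on probe images by video-confocal microscopy.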

Jurkat [2] = test: Phototoxicity in 3.75 J/cm'2 UV-A irradiated human Jurkat cells after 72 hrs by MTT assay; assay type: functional, cell-based; conditions: light or radiation study
Summary of the method: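 Jurkat cells (8 × 10³/well) in RPMI-1640 with 10% FBS, held 18 h at 37 °C, 5% CO2. Compound stock in DMSO was diluted in HBSS pH 7.2 and added for 30 min at 37 °C. Cells were UV-A irradiated (lamp mainly 365 nm, 4.0 mW/cm²), then returned to medium for 72 h. MTT readout. IC50 is the mean ± SEM of three experiences.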

[3] = Photodegradation of the compound in DMSO assessed as formation of photoproducts at 20 uM at 1.3 to 14.1 J/cm'2 UV-A irradiation; assay type: physicochemical
Summary of the method: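 Compound solutions at 20 μM in DMSO exposed to increasing UV-A doses (HPW 125 lamps, mainly 365 nm, 4.0 mW cm⁻²). Absorption spectra recorded after each dose; isosbestic points noted.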

MCF7 = test: Phototoxicity in 2.5 J/cm'2 UV-A irradiated human MCF7 cells assessed as cell viability after 72 hrs by MTT assay in presence of radical scavenger DABCO; assay type: functional, cell-based
Summary of the method: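 MCF-7 cells given compound plus scavenger in HBSS, 30 min at 37 °C, then UV-A (2.5 J/cm², 365 nm lamp). Medium replaced; viability by MTT after 72 h. Means ± SEM of at least three independent experiments.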

Jurkat [4] = test: Cell cycle arrest in UV-A irradiated human Jurkat cells assessed as accumulation at S phase at 10 uM after 24 hrs by propidium iodide based flow cytometry (reference value: 25.3 %); assay type: functional
Summary of the method: (§1)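 Exponentially growing Jurkat cells (5×10^5) irradiated with UV-A (365 nm lamp, 2.5 J/cm²) in presence of compound. After 24 h: fixed in ice-cold 70% ethanol, lysed with RNAse A, stained with PI (10 µg/ml), analysed by flow cytometry. Phases calculated on living cells; subG1 is hypodiploid DNA peak.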

Jurkat [5] = test: Cell cycle arrest in UV-A irradiated human Jurkat cells assessed as accumulation at G2/M phase at 10 uM after 24 hrs by propidium iodide based flow cytometry (reference value: 10.3 %); assay type: functional; summary of the method: as §1
Nucleic Acid = test: Binding affinity to salmon testes DNA at drug/DNA ratio of 0.03 by linear dichroism analysis; assay type: nucleic-acid assay; conditions: Salmonidae
Summary of the method: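 Flow linear dichroism in 10 mM phosphate buffer pH 7.2. Samples oriented in a rotating cylindrical cuvette (0.14 cm path, 800 rpm) at several drug/DNA ratios.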

Structure (SMILES): CCOC(=O)c1c2c(c(C)n1C)-c1c(cc(S(=O)(=O)c3ccccc3)c(=O)n1C)CC2
- Drug uptake [1]: Active
- IC50 (Jurkat [2]): 800 nM
- Stability [3]: Unstable
- Activity (MCF7): inactive
- Activity (Jurkat [4]): 55.6%
- Activity (Jurkat [5]): 5.3%
- Activity (Nucleic Acid): inactive
